Screening results: PubChem BioAssay, several laboratories
Gli-Sufu block – Gli-Sufu pathway antagonists, primary screen, luciferase luminescence, Sufu-KO-LIGHT cells, uHTS | Sufu-KO-LIGHT fibroblasts, Gli luciferase reporter luminescence | inhibition, % at 5 µM | hit rate 0.74% among 340,000 | AID 588413, 2011;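 active means inhibition above about 55%, limit read from the data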;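 further: 0% = DMSO-treated cells and 100% = wells with medium but no cells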
GalR3 antagonist – GalR3 antagonists in HEK293 cells, primary screen, cell-based, fluorescence readout | inhibition, % at 3 µM | hit rate 0.44% among 360,000 | Galanin receptor type 3 (Homo sapiens), O60755 | AID 651719, 2012 | HEK293 GalR3-CNG cAMP membrane potential fluorescence; galR3 body fused to GalR1 C-terminus;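 active means inhibition above the screen-wide average plus 3 SD, cut at about 13% in these data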;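 further: forskolin and galanin both at EC90 stimulate the cells; cAMP rise reported by CNG channel membrane potential dye signal; 0% = forskolin plus galanin with DMSO and 100% = forskolin alone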
Target sequence (O60755 1-299 limits assumed): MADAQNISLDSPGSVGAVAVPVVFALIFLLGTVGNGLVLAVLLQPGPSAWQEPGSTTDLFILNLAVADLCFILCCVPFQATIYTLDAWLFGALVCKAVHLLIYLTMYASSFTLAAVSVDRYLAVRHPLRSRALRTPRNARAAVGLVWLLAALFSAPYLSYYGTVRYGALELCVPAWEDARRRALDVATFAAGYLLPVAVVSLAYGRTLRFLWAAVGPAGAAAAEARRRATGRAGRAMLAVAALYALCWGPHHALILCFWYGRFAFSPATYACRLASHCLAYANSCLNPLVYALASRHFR
NR2E3 ag-1 – NR2E3 agonists in two-hybrid cells, primary screen, cell-based, luminescence, CHO-S, Gal4-NCOR/VP16-NR2E3. hit rate 0.35% among 360,000. inhibition of corepressor binding, % at 3.98 µM. Photoreceptor-specific nuclear receptor (Homo sapiens), Q9Y5X4. luciferase;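 active means inhibition above the mean of all tested compounds plus 3 SD, cut at about 70% in these data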;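 further: 0% = DMSO with NR2E3 transfected cells and 100% = cells lacking NR2E3 construct; higher means lower luciferase signal from less NR2E3 corepressor binding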
Target sequence (Q9Y5X4 whole entry, looked up, the tested form may be a part): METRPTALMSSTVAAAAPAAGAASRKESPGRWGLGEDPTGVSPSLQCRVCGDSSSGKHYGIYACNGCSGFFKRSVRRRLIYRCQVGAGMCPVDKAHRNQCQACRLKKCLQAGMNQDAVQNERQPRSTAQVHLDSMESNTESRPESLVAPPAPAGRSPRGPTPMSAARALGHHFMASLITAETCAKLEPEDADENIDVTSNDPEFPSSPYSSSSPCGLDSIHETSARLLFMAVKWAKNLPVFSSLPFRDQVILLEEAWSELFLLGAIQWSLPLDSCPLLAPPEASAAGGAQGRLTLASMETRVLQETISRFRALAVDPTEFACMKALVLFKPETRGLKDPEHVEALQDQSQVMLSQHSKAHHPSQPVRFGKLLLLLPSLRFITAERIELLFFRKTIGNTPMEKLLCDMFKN
NR2E3 ag-2 – inhibitors of NR2E3-RetCOR corepressor binding, primary screen, NR2E3 agonist project, biochemical, TR-FRET, GST-NR2E3, biotin-RetCOR; hit rate 0.12% among 320,000; 1536-well; inhibition of corepressor binding, % at 4.78 µM;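 active means percent inhibition above the cutoff of mean plus 3 SD of all tested compounds, set per screening campaign, cut at about 20% in these data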;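 further: 0% = DMSO wells and 100% = biotin wells as full block of FRET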
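Material – GST-tagged NR2E3 plus biotinylated RetCOR corepressor · Quantity – NR2E3 fusion 1.35 nM · Times – 5 h incubation at 4 °C · Medium – pH 7.5 Tris-based buffer · Technique – TR-FRET, Eu(K)-anti-GST donor, streptavidin-D2 acceptor, ex 340, em 617/671 nm · Benchmarks – high control biotin, low control 0.6% DMSO · Format – 1536-well plates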
697 NFkB inh – inhibitors of PMA/ionomycin-induced NF-kB reporter, 697 cells, primary screen, B-cell NF-kB inhibitor project, cell-based, luminescence, uHTS. inhibition, % at 4 µM. hit rate 0.33% among 330,000. 697 B-cell NF-kB luciferase reporter, 16 h; in the data active means inhibition above about 35%
Jurkat NFkB inh – inhibitors of induced NF-kB luciferase reporter, primary screen, TCR NF-kB activation inhibitor project, cell-based, luminescence, uHTS; Jurkat, PMA/ionomycin-induced NF-kB luciferase reporter; inhibition, % at 4 µM; hit rate 0.53% among 330,000; AID 435003, 2010; in the data active means inhibition above about 50%
Jurkat NFkB conf – PMA/ionomycin-induced NF-kB reporter inhibitors, Jurkat retest, confirmation, T-cell NF-kB inhibitor project, cell-based, luminescence, single concentration; shares compounds with Jurkat NFkB inh; Jurkat NF-kB luciferase, 16 h; inhibition, % at 4 µM; hit rate 27% among 2,700; AID 435020, 2010;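 active means inhibition reaching about 45% at 4 µM in either replicate, limit read from the data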;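 further: plate controls were PMA/ionomycin stimulated DMSO wells for no effect and unstimulated DMSO wells for full effect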
697 NFkB conf – PMA/ionomycin-induced NF-kB reporter inhibitors, 697 retest, confirmation, B-cell NF-kB inhibitor project, cell-based, luminescence, single concentration. inhibition, % at 4 µM. 697 B-cell NF-kB luciferase, 16 h. hit rate 35% among 2,000. AID 449746, 2010. shares compounds with 697 NFkB inh; in the data active means inhibition mostly above about 28%, no sharp cut-off; inactive means mostly below about 22%
Gli antag conf – Gli-SUFU pathway antagonists, confirmation, single concentration, luciferase luminescence, Sufu-KO-LIGHT cells. shares compounds with Gli-Sufu block. Gli luciferase reporter. inhibition, % at 5 µM. hit rate 40% among 2,500. AID 602428, 2012;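 active means mean inhibition at 5 µM reaching about 45%, limit read from the data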;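 further: plate controls were DMSO-treated cells for no effect and wells lacking cells for full effect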
SufuKO cytotox – cytotoxicity in Sufu-KO-LIGHT cells, confirmation, cytotoxicity control for Gli-SUFU antagonist project, cell-based, ATP luminescence, single concentration; hit rate 32% among 2,500; shares compounds with Gli-Sufu block; cytotoxicity, % at 5 µM;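 active means mean cytotoxicity at 5 µM above about 25%, limit read from the data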;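 further: cells exposed to compound overnight for roughly 16 to 18 hours; plate controls were DMSO wells with cells for no effect and medium without cells for full effect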
Wnt3a counter – Wnt3a reporter signal inhibition, confirmation, counter-screen for Gli-SUFU antagonist project, Wnt-LIGHT cells, luminescence, single concentration | shares compounds with Gli-Sufu block | Wnt3a-driven luciferase reporter | inhibition, % at 6.25 µM | hit rate 20% among 2,500;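 active means mean inhibition above about 25%, limit read from the data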
NR2E3 ag conf – NR2E3 agonist confirmation in cells, cell-based, luminescence, CHO-S two-hybrid. shares compounds with NR2E3 ag-1. CHO-S mammalian two-hybrid NR2E3-NCOR, luciferase luminescence. inhibition, % at 3.98 µM. hit rate 51% among 2,300. AID 624378, 2012;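 active means average inhibition above a cutoff equal to the mean inhibition of all tested compounds plus one SD, cut at about 70% in these data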;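 further: 0% = DMSO in NR2E3 cells and 100% = DMSO in cells lacking NR2E3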
GAL4-VP16 luc – GAL4-VP16 reporter modulators, confirmation, counter-screen for NR2E3 agonist project, cell-based, luminescence, CHO-S, high throughput | shares compounds with NR2E3 ag-1 | CHO-S GAL4-VP16 luciferase reporter | inhibition, % at 3.98 µM | hit rate 29% among 2,300 | AID 624379, 2012;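 active means mean inhibition above a cutoff equal to the average over all tested compounds plus one standard deviation, cut at about 70% in these data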;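 further: luciferase from a UAS reporter driven by GAL4-VP16 transactivation; 0% = DMSO with VP16-transfected cells and 100% = DMSO with cells lacking VP16; higher means less reporter light so more repression of VP16 activity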
GalR3 antag conf – GalR3 antagonist hit confirmation, cell-based, fluorescence, triplicate; hit rate 59% among 1,600; AID 652245, 2013; inhibition, % at 3 µM; shares compounds with GalR3 antagonist; HEK293 GalR3 CNG cAMP biosensor, membrane potential fluorescence; galR3 fused to GalR1 carboxy tail; challenged with forskolin and galanin at EC90;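 active means inhibition above the primary screen's cutoff, the mean inhibition of all screened compounds plus 3 SD, cut at about 13% in these data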;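 further: 0% = forskolin plus galanin and 100% = forskolin alone with DMSO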
CNG parental – nonspecific cAMP agonists in parental HEK-CNG cells, counter-screen for GalR3 antagonist project, cell-based, fluorescence, high throughput; hit rate 10% among 1,600; shares compounds with GalR3 antagonist; activation, % at 3 µM; HEK293-CNG parental cells, cAMP membrane potential fluorescence; normalised: DMSO wells 0%, forskolin wells 100%; AID 652268, 2013; in the data active means activation above about 1.3%
The depositor's hits bear a star; . = not tested or not shown. Shown are actives, neighbours in structure and some others; about 1.8% of the full set was active somewhere.

SMILES | Gli-Sufu block | GalR3 antagonist | NR2E3 ag-1 | NR2E3 ag-2 | 697 NFkB inh | Jurkat NFkB inh | Jurkat NFkB conf | NR2E3 ag conf | GAL4-VP16 luc | GalR3 antag conf | CNG parental | others
CCCCCCCn1ccc(=N)cc1 | 84.2* | 15.8* | 17.9 | 0.7 | 89.0* | 65.8* | 74.2* | . | . | 32.6* | -0.2 | 697 NFkB conf=82.8*;Gli antag conf=88.1*;SufuKO cytotox=34.9*;Wnt3a counter=42.7*
O=C(c1cc(COc2cccc3cnccc23)on1)N1CCCC(CCCO)C1 (configuration not stated) | 79.7* | 96.8* | 109.6* | -0.3 | 56.1* | 54.7* | 77.2* | 98.7* | 92.9* | 104.0* | -0.2 | 697 NFkB conf=101.5*;Gli antag conf=74.5*;SufuKO cytotox=28.9*;Wnt3a counter=4.0
Cc1cc(-n2c(C)cc(C(=O)CSc3ncnc4ccccc34)c2C)no1 | 72.8* | 91.1* | 91.6* | 2.8 | 32.7 | 55.5* | 40.7 | 96.9* | 86.4* | 2.9 | -0.1
Cc1cc(C)nc(SCC(=O)Nc2ccnc3ccccc23)n1 | 64.4* | 54.6* | 84.4* | 1.1 | 23.3 | 63.9* | 64.7* | 91.9* | 82.5* | 121.4* | -0.4 | Gli antag conf=66.7*;SufuKO cytotox=13.9;Wnt3a counter=41.0*
CC(C)Cc1nnc(NC(=O)c2ccc3c(c2)OCCO3)s1 | -88.1 | -4.9 | -166.1 | -1.3 | -268.0 | -128.2 | . | . | . | . | . | 697 NFkB conf=-193.4
CCc1ccc(NC(=O)C[n+]2cc(-c3ccc(C)cc3)n3c2CCC3)cc1 | 5.3 | -3.1 | -10.3 | -1.4 | 1.5 | 17.1 | . | . | . | . | .
COC(=O)C1=CO[C@@H](O[C@@H]2O[C@H](CO)[C@@H](O)[C@H](O)[C@H]2O)C2C1C=C[C@@]2(O)CO (some centres not stated) | 15.8 | . | 6.1 | . | 5.8 | -0.2 | . | . | . | 7.7 | 0.2
COc1ccccc1CNC(=O)C1CC(c2ccccc2[N+](=O)[O-])=NO1 (configuration not stated) | -12.6 | . | -5.9 | -0.4 | 4.7 | 0.6 | . | . | . | 8.8 | 0.3
CC(C)(C)c1ccc(NC(=S)NCc2cccs2)cc1 | -15.3 | -3.9 | 69.6 | -0.4 | -39.6 | -20.2 | . | 64.3 | 40.0 | . | .
Clc1ccc(OCCN2CCN(c3ncnc4sccc34)CC2)cc1 | 81.3* | 93.0* | 89.2* | -1.8 | 100.4* | 66.8* | 75.7* | 97.5* | 92.8* | 107.0* | -0.2 | 697 NFkB conf=96.3*
O=C(N/N=C(\c1ccccc1)c1cccnc1)c1cccc(F)c1 | 94.2* | 42.3* | 32.0 | 1.9 | -10.2 | 52.4* | 54.9* | . | . | 38.0* | 0.4
c1ccc(-c2ccccc2C2Cc3nnccc3CN2)cc1 (configuration not stated) | . | -7.8 | . | . | . | . | . | . | . | . | .
C=CC[n+]1c(/C=C2\C=Cc3cc(C)ccc3N2CC)ccc2ccccc21 | 89.8* | 45.2* | 89.8* | 0.3 | 32.0 | 78.2* | 27.9 | 98.4* | 90.6* | 64.2* | 6.1*
Cc1sc2ncnc(NC3CCN(Cc4ccccc4)CC3)c2c1C | 77.6* | 83.0* | 75.3* | -6.8 | -11.7 | 52.8* | 43.0 | 94.5* | 80.1* | 102.4* | 1.2*
COc1cc(CSc2nnnn2-c2ccc(C)cc2)cc(OC)c1OC | 69.2* | 95.6* | 97.8* | 8.5 | 44.2* | 58.7* | 60.2* | 93.8* | 83.7* | 97.7* | 0.4 | 697 NFkB conf=47.1*;Gli antag conf=68.1*;SufuKO cytotox=27.3*;Wnt3a counter=40.3*
COCCCNC(=O)C(=O)Nc1ccc2c(c1)N(S(=O)(=O)c1cccs1)CCC2 | 20.1 | 15.5* | -2.9 | 1.8 | -2.7 | 61.8* | 56.7* | . | . | 5.7 | 2.1*
CN(C)S(=O)(=O)c1cccc(-c2cn3cccnc3n2)c1 | -0.3 | . | -14.3 | -0.6 | 11.4 | 16.2 | . | . | . | 8.9 | 0.8
CCOC(=O)c1ccc(NC(=O)C2CC3CCC2C3)cc1 (configuration not stated) | -91.9 | 0.3 | -96.4 | 2.6 | -164.4 | -153.9 | -115.7 | . | . | . | .
Cc1ccc(NC(=O)c2ccc(=O)[nH]c2)cc1S(=O)(=O)N1CCCCCC1 | 2.0 | -6.4 | -39.0 | . | -7.4 | 10.0 | . | . | . | . | .
CN1CCCCC(NC(=O)CCCl)C1=O (configuration not stated) | . | -6.5 | . | . | . | . | . | . | . | . | .
Cc1cc(C)nc(N/N=C/c2ccccc2OCc2ccccc2)n1 | -0.3 | -1.4 | 9.9 | -1.5 | 11.4 | 2.8 | . | . | . | . | .
Cc1ccc(OCCN2CCN(c3ncnc4sc(C)c(C)c34)CC2)cc1 | 73.0* | 100.8* | 92.3* | 2.1 | 43.2* | 67.3* | 66.1* | 98.3* | 93.4* | 104.2* | 0.5 | 697 NFkB conf=55.8*;Gli antag conf=73.3*;SufuKO cytotox=31.0*;Wnt3a counter=15.0
